In brackets after ≈: the same amount, converted by molar mass. Where two headings read alike, the source gives them in different places.
Experiments:
MDCKII monolayers = assay type: in vitro ADME, Canine; conditions: MDCKII monolayers; for Efflux ratio after EDTA treatment compared to non-EDTA treatment groups: all test groups; for Papp (a–b) / Papp (b-a): without EDTA treatment
Procedure, shortened: (§1)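 MDCKII cells seeded at 2.0 × 10^5 per polycarbonate insert (1.12 cm2, 0.4 μm) and grown 7 days; monolayers used only if TEER > 200 Ωcm2. Flux run in both directions per the Caco-2 protocol: HBSS/25 mM HEPES pH 7.4, 37°C, 2 h, serial sampling. Optional pretreatment: 5 μM EDTA in Ca/Mg-free HBSS, both sides, 5 min at 37°C, then washed. Compound by HPLC-UV, lucifer yellow by fluorescence (485/535 nm); n = 3.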

[1] = Bidirectional flux of EFdA in Caco-2 cell monolayers; assay type: in vitro ADME; conditions: human, Caco-2, pH 7.4
Procedure, shortened: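 Caco-2 cells seeded at 2.0 × 10^5 per polycarbonate insert (1.12 cm2, 0.4 μm) and differentiated 21 days. Monolayers were washed and pre-incubated 20 min at 37°C in HBSS, then TEER was read. Donor (apical or basolateral) held 25, 100 or 400 μM compound in HBSS/25 mM HEPES pH 7.4; 2 h at 37°C with shaking, sampled 0–120 min. HPLC-UV at 260 nm. Papp = (dQ/dt)/(A×C0); efflux ratio = Papp(b-a)/Papp(a-b); n = 3.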

ABCB1 transporter (PGP1) = ABCB1 transporter (PGP1) (Homo sapiens, UniProt P08183); assay type: cell-based; conditions: PGP1 overexpressing MDCKII cells, even at 200 μM
Chain of ABCB1 transporter (PGP1) (P08183 whole entry): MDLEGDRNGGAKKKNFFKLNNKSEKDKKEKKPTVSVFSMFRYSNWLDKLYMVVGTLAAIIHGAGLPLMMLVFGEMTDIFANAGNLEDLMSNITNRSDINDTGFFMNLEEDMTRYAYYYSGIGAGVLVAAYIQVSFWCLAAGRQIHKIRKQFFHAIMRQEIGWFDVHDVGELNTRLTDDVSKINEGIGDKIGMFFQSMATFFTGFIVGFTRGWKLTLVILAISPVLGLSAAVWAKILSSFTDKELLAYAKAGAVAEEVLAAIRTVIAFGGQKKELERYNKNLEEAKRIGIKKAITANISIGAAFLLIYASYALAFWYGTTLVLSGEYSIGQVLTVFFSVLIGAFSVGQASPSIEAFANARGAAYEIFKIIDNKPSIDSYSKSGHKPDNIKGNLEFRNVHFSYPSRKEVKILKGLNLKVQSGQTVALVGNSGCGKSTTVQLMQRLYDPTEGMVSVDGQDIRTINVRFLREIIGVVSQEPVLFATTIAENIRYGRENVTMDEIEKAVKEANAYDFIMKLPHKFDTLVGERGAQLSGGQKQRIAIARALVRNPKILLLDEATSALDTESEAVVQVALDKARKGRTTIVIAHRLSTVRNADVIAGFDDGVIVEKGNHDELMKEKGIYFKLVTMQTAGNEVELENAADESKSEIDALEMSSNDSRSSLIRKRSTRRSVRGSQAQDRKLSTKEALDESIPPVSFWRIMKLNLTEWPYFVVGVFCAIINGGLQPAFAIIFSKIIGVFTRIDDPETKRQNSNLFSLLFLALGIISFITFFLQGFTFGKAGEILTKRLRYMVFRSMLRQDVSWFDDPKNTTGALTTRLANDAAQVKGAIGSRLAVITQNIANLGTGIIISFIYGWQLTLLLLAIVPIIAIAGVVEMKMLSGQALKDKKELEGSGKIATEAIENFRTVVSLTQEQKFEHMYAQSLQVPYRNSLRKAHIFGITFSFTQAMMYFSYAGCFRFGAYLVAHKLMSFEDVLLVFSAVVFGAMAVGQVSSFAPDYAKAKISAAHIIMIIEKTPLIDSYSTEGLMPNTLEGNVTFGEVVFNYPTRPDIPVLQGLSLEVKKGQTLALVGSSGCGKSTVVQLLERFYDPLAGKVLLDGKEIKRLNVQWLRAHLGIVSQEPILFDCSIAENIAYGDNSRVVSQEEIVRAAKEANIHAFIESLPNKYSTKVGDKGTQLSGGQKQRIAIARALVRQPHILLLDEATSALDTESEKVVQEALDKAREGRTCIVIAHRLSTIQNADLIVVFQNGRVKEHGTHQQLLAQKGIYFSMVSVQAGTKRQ

[2] = assay type: in vitro ADME, Canine; conditions: dog, MDCK
Procedure, shortened: as §1

[3] = ref Zhang et al., 2013, cited from earlier work
[4] = ref Zhang et al., 2013; cited from earlier work
[5] = tested on: human ectocervical tissues; conditions: three separate human ectocervical tissues; ref Zhang et al., 2013; cited from earlier work
Caco-2 monolayers = conditions: pH from 5.5 to 7.4, ref Zhang et al., 2013; cited from earlier work
MDCKII cells [6] = experiment: Calcein-AM uptake assay in MDCKII cells; assay type: cell-based, Canine; conditions: MDCKII cells without PGP1 expression, calcein-AM 1 μM
MDCKII cells [7] = experiment: In vitro cytotoxicity, MTT assay, MDCKII cells; assay type: cell-based, Canine; conditions: 48 h, n = 8, mean ± SD
Procedure, shortened: (§2)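 Parental and PGP1-overexpressing MDCKII cells seeded at 5 × 10^3 per well, incubated 24 h at 37°C/5% CO2, then exposed 48 h to serial concentrations of DMSO-dissolved compound (DMSO ≤1% v/v). MTT (5 mg/ml solution) was added for 4 h at 37°C, formazan dissolved in DMSO, absorbance read at 595 nm; IC50 derived; mean ± SD.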

[8] = tested on: PGP1 overexpressing MDCKII cells; experiment: In vitro cytotoxicity, MTT assay, PGP1 overexpressing MDCKII cells; assay type: cell-based, Canine; conditions: 48 h, n = 8, mean ± SD
Procedure, shortened: as §2

With Lucifer yellow [LY] the “Efflux ratio after EDTA treatment compared to non-EDTA treatment groups” value (MDCKII monolayers) was “higher”, the “Papp (a–b)” value (MDCKII monolayers; 25 μM) was 3.76 ± 0.12 × 10^−7cm/s and the “Papp (b-a)” value (MDCKII monolayers; 25 μM) was 4.14 ± 0.40 × 10^−7cm/s. For the same molecule, the “Papp (a–b)” value (MDCKII monolayers; 100 μM) was 1.70 ± 0.06 × 10^−7cm/s, the “Papp (b-a)” value (MDCKII monolayers; 100 μM) was 2.05 ± 0.12 × 10^−7cm/s and the “Papp (a–b)” value (MDCKII monolayers; 400 μM) was 1.77 ± 0.31 × 10^−7cm/s. The “Papp (b-a)” value (MDCKII monolayers; 400 μM) was 2.07 ± 0.46 × 10^−7cm/s.

For C#C[C@]1(CO)O[C@@H](n2cnc3c(N)nc(F)nc32)C[C@@H]1O [EFdA, 4′-ethynyl-2-fluoro-2′-deoxyadenosine], the efflux ratio at 2 h [1] was over 2, the efflux ratio at 2 h, 100 μM [1] was 5.7 and the efflux ratio at 2 h, 400 μM [1] was 2.5. For the same molecule, the PGP1 inhibitory effect (ABCB1 transporter (PGP1)) was “lack of observed PGP1 inhibitory effect”, the Papp A→B [2] was under 1 ×10⁻⁶ cm/s and the efflux ratio [2] was about 1. For the same molecule, the “Efflux ratio after EDTA treatment compared to non-EDTA treatment groups” value (MDCKII monolayers) was “higher”, the Change in solubility ([3]; pH from 6 to 9) was “no obvious change” and the Solubility in water [3] was 1000 µg/mL (≈ 3.41 mM). For the same molecule, the “Log Po/w” value [4] was −1.2, the Papp [5] was under 1 ×10⁻⁶ cm/s and the “pH dependence of transport” value (Caco-2 monolayers) was “independent of pH”.

In the case of C=C[C@H]1C[N@@]2CC[C@H]1C[C@@H]2[C@@H](O)c1ccnc2ccc(OC)cc12 [Quinidine], the “PGP1 inhibitory response (calcein fluorescence)” value (MDCKII cells [6]) is reported as “no obvious PGP1 inhibitory response”.

With Ivermectin the IC50 (MDCKII cells [7]) was 20 ± 2.91 µM, the IC50 [8] was 12.2 ± 0.87 µM and the “PGP1 inhibitory response (calcein fluorescence)” value (MDCKII cells [6]) was “no obvious PGP1 inhibitory response”.

Reference: publication PMC4074512 (European journal of pharmacology, 2014)
